Reference: ChEMBL document CHEMBL1145072, “Synthesis and biological evaluation of novel flavone-8-acetic acid derivatives as reversible inhibitors of aminopeptidase N/CD13” (J Med Chem, 2003)

Tests used:
[1] = target: Aminopeptidase N (Homo sapiens) (UniProt P15144); assay: In vitro inhibition of aminopeptidase N (APN) activity in intact U937 cells in presence of Ala-pNA and 10e-3 M concentration of compound; assay type: cell-based; conditions: U-937
Summary of the method: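 Intact U937 cells (5 × 10⁵) incubated 15 min at 37 °C in 0.1 mL peptidase buffer with Ala-pNA (0.5 mg/mL) and compound at 10^-3 M. pNA release read at 405 nm. Remaining activity expressed as percent of uninhibited control; mean of three to ten experiments ± SD.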
Target sequence in this assay (P15144 whole entry): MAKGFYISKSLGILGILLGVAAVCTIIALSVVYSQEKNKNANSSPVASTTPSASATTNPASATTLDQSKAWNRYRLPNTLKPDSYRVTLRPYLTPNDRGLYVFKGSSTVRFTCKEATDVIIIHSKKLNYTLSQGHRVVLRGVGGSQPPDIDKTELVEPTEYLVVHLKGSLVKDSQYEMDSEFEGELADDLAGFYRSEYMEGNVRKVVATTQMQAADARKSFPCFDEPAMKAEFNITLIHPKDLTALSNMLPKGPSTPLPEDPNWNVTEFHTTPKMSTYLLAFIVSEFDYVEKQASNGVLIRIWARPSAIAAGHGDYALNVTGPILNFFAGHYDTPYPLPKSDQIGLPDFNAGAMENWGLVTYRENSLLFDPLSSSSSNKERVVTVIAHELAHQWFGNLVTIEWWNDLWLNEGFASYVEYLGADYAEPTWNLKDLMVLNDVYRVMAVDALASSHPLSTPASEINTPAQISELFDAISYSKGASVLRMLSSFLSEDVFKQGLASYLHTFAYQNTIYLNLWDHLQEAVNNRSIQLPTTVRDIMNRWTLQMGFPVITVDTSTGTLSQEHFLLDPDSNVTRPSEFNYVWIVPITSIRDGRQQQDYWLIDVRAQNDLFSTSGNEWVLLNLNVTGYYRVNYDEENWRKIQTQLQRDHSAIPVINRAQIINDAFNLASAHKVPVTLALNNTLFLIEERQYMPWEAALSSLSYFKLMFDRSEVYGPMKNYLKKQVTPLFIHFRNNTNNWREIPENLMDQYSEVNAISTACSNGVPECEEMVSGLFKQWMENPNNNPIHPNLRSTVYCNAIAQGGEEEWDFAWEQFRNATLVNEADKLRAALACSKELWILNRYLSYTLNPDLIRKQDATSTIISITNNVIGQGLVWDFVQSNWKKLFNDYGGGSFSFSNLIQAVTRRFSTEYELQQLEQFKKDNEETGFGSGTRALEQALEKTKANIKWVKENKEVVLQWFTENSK

U-937 = assay: In vitro cytotoxicity towards U937 cell growth was evaluated after 3 days of incubation (10e-4 M); assay type: functional, Homo sapiens
Summary of the method: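 Human monoblastic U937 cells in RPMI 1640 with 10% heat-inactivated FCS, 5% CO2, 37 °C; seeded at 0.5 × 10⁵ cells/mL in fresh medium and exposed continuously to 10^-4 M compound for 3 days. Cells then washed twice and counted, and viability determined by trypan blue exclusion.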

[2] = target: Aminopeptidase N (Homo sapiens) (UniProt P15144); assay: Inhibitory concentration of compound towards cell surface aminopeptidase N (APN/CD13) on human U937 cells
Target sequence in this assay (P15144 whole entry, looked up): as the sequence (P15144 whole entry) above

[3] = target: T1, Aminopeptidase N (Sus scrofa) (UniProt P15145); assay: Inhibition of cell surface aminopeptidase N (APN/CD13) at 0.3*10e-3 M compound concentration
T1 sequence (whole entry): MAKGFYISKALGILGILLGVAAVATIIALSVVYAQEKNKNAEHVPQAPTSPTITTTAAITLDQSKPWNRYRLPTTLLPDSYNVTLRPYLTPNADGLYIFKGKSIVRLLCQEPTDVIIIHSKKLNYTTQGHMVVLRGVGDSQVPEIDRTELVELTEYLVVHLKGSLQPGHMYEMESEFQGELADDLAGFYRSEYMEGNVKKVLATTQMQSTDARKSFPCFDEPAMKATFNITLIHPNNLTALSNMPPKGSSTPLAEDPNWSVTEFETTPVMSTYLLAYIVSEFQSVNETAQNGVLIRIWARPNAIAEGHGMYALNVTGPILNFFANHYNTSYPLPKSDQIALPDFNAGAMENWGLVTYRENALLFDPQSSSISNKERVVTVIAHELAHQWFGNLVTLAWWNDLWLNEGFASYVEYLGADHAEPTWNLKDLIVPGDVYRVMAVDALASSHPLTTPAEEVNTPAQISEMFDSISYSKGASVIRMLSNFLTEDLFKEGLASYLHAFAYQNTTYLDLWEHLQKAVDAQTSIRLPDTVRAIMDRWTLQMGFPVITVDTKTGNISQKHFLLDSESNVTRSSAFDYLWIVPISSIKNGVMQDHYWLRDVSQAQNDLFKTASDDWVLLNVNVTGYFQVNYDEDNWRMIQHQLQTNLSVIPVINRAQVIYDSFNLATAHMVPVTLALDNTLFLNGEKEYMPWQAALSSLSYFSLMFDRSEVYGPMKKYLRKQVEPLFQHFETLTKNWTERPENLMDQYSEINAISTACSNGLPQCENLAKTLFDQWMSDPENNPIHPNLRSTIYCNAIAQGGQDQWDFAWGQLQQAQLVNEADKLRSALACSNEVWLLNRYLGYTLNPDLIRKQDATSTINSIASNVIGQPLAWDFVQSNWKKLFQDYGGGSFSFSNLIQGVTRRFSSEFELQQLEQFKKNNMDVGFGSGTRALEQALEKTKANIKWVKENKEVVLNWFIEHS

[4] = target: T2, Neprilysin (Rattus norvegicus) (UniProt P07861); assay: Inhibition of neutral endopeptidase (NEP[…]) at 0.3*10e-3 M compound concentration
T2 sequence (whole entry): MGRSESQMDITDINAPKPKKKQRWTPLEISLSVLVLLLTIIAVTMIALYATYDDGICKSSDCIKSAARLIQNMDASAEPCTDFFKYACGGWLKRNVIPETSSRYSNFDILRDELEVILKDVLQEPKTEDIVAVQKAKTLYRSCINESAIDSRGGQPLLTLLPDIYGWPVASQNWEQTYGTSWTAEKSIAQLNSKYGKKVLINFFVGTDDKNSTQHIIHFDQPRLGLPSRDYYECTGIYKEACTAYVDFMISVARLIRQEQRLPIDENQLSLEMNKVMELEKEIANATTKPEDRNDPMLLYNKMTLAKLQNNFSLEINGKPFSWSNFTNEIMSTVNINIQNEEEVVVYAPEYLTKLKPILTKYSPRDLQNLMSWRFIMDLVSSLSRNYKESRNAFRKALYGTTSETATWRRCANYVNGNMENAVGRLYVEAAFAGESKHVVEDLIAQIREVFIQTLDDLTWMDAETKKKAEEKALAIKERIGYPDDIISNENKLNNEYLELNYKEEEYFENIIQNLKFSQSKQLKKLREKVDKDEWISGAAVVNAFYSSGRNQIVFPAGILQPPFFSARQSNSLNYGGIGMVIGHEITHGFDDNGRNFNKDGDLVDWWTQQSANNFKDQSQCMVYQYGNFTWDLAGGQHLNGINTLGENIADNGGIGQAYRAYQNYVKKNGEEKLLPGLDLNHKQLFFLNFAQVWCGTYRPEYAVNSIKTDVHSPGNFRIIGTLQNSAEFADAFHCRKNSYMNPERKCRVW

Structure (SMILES): COCOC(=O)Cc1cccc2c(=O)c(N)c(-c3ccccc3O)oc12
- inhibition [1]: 19%
- Cytotoxicity (U-937): >65%

Structure (SMILES): COCOC(=O)Cc1cccc2c(=O)c3c(oc12)-c1ccccc1OC(=O)N3
- inhibition [1]: 25%
- Cytotoxicity (U-937): >95%

Structure (SMILES): COCOC(=O)Cc1cccc2c(=O)c([N+](=O)[O-])c(-c3ccccc3OCc3ccccc3)oc12
- inhibition [1]: 32%
- Cytotoxicity (U-937): >95%

Structure (SMILES): COC(=O)c1ccccc1-c1oc2c(CC(=O)O)cccc2c(=O)c1[N+](=O)[O-]
- inhibition [1]: 66%
- Cytotoxicity (U-937): <10%

Structure (SMILES): O=c1c([N+](=O)[O-])c(-c2ccccc2[N+](=O)[O-])oc2ccccc12
- inhibition [1]: < 5%
- Cytotoxicity (U-937): >40%

Structure (SMILES): COc1ccc([N+](=O)[O-])c(-c2oc3c(CC(=O)O)cccc3c(=O)c2[N+](=O)[O-])c1
- inhibition [1]: 80%
- Cytotoxicity (U-937): <10%

Structure (SMILES): COC(=O)Cc1cccc2c(=O)c([N+](=O)[O-])c(-c3ccccc3)oc12
- inhibition [1]: < 5%
- Cytotoxicity (U-937): <10%

Structure (SMILES): C=CCc1cccc2c(=O)c([N+](=O)[O-])c(-c3ccccc3[N+](=O)[O-])oc12
- inhibition [1]: 16%
- Cytotoxicity (U-937): <10%

Structure (SMILES): O=c1c([N+](=O)[O-])c(-c2ccccc2)oc2ccccc12
- inhibition [1]: 30%
- Cytotoxicity (U-937): <10%

Structure (SMILES): O=C(O)Cc1cccc2c(=O)cc(-c3ccccc3)oc12 [MITOFLAXONE]
- inhibition [1]: 30%
- Cytotoxicity (U-937): <10%

Structure (SMILES): COCOC(=O)Cc1cccc2c(=O)c([N+](=O)[O-])c(-c3ccccc3[N+](=O)[O-])oc12
- inhibition [1]: 48%
- Cytotoxicity (U-937): >85%

Structure (SMILES): O=C(O)Cc1cccc2c(=O)c([N+](=O)[O-])c(-c3ccccc3[N+](=O)[O-])oc12
- inhibition [1]: 88%
- Cytotoxicity (U-937): <10%
- IC50 [2]: 25 µM

Structure (SMILES): COc1ccccc1-c1oc2c(CC(=O)O)cccc2c(=O)c1[N+](=O)[O-]
- inhibition [1]: 69%
- Cytotoxicity (U-937): >20%

Structure (SMILES): O=C(O)Cc1cccc2c(=O)c3c(oc12)-c1ccccc1NC(=O)N3
- inhibition [1]: 8%
- Cytotoxicity (U-937): <10%

Structure (SMILES): O=C(O)Cc1cccc2c(=O)c([N+](=O)[O-])c(-c3ccccc3)oc12
- inhibition [1]: 68%
- Cytotoxicity (U-937): <10%

Structure (SMILES): O=C(O)Cc1cccc2c(=O)c([N+](=O)[O-])c(-c3cccc([N+](=O)[O-])c3)oc12
- inhibition [1]: 44%
- Cytotoxicity (U-937): <10%

Structure (SMILES): Cl.Nc1c(-c2ccccc2)oc2c(CC(=O)O)cccc2c1=O
- inhibition [1]: 33%
- Cytotoxicity (U-937): <10%

Structure (SMILES): O=c1cc(-c2ccccc2)oc2cc(O)c(O)c(O)c12
- inhibition [3]: 57%
- inhibition [4]: 36%

Structure (SMILES): O=c1cc(-c2ccccc2)oc2ccccc12 [FLAVONE]
- inhibition [1]: 5%
- Cytotoxicity (U-937): <10%

Structure (SMILES): O=C(O)Cc1cccc2c(=O)c([N+](=O)[O-])c(-c3ccc([N+](=O)[O-])cc3)oc12
- inhibition [1]: 63%
- Cytotoxicity (U-937): <10%

Structure (SMILES): O=C(O)Cc1cccc2c(O)c3nc4ccccc4c-3oc12
- inhibition [1]: 10%
- Cytotoxicity (U-937): 30%

Structure (SMILES): CC(C)C[C@H](NC(=O)[C@@H](O)[C@H](N)Cc1ccccc1)C(=O)O [UBENIMEX]
- inhibition [1]: 85%
- Cytotoxicity (U-937): >40%

Structure (SMILES): COc1cccc(-c2oc3c(CC(=O)O)cccc3c(=O)c2[N+](=O)[O-])c1[N+](=O)[O-]
- inhibition [1]: 75%
- Cytotoxicity (U-937): <10%

Structure (SMILES): O=C(O)Cc1cccc2c(=O)cc(-c3ccccc3[N+](=O)[O-])oc12
- inhibition [1]: 83%
- Cytotoxicity (U-937): >80%

Structure (SMILES): O=C(O)Cc1cccc2c(=O)c([N+](=O)[O-])c(-c3ccccc3OCc3ccccc3)oc12
- inhibition [1]: 76%
- Cytotoxicity (U-937): >55%

Structure (SMILES): O=C(O)Cc1cccc2c(=O)c([N+](=O)[O-])c(-c3ccccc3Cl)oc12
- inhibition [1]: 76%
- Cytotoxicity (U-937): 30%

Structure (SMILES): O=c1c(O)c(-c2ccc(O)c(O)c2)oc2cc(O)cc(O)c12
- inhibition [3]: 73%
- inhibition [4]: 49%

Structure (SMILES): O=CCc1cccc2c(=O)c([N+](=O)[O-])c(-c3ccccc3)oc12
- inhibition [1]: 51%
- Cytotoxicity (U-937): >40%

Structure (SMILES): COc1cc(-c2oc3cc(O)cc(O)c3c(=O)c2O)ccc1O
- inhibition [3]: 73%
- inhibition [4]: 49%

Structure (SMILES): COc1ccc(-c2oc3c(CC(=O)O)cccc3c(=O)c2[N+](=O)[O-])cc1
- inhibition [1]: 64%
- Cytotoxicity (U-937): >40%

Structure (SMILES): O=C(O)Cc1cccc2c(=O)c([N+](=O)[O-])c(-c3ccccc3C(=O)OCc3ccccc3)oc12
- inhibition [1]: 77%
- Cytotoxicity (U-937): >40%

Structure (SMILES): O=C(O)Cc1cccc2c(=O)c3c(oc12)-c1ccccc1OC(=O)N3
- inhibition [1]: 19%
- Cytotoxicity (U-937): 30%

Structure (SMILES): COc1ccc(-c2oc3c(CC(=O)O)cccc3c(=O)c2[N+](=O)[O-])cc1[N+](=O)[O-]
- inhibition [1]: 61%
- Cytotoxicity (U-937): <10%
